Here are results for five compounds from ChEMBL document CHEMBL1152300, “Ligand specificity of constitutive androstane receptor as probed by induced-fit docking and mutagenesis” (J Med Chem, 2008).

Data set [1] deals with T1, Nuclear receptor subfamily 1 group I member 3 (Mus musculus, UniProt O35627, F171L). The experiment in a line: Enhancement of nuclear co-repressor receptor binding to mouse CAR F171L mutant […] at 10 uM by yeast two-hybrid assay. Format: cell-based. Put shortly:
(§1)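 Yeast two-hybrid: yeast expressing wild-type or mutant mouse CAR LBD plus SRC-1 or NCoR, selected on SD medium lacking Leu and Trp. Pooled colonies treated with DMSO or test chemical for 3.5 h. β-Galactosidase normalized to cell density. SRC-1 reference: wild-type + DMSO = 100. NCoR reference: 10 µM androstenol = 100. Mean ± SD, two independent determinations, each in triplicate.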

In data set [2] the target is T2, Nuclear receptor subfamily 1 group I member 3 (Mus musculus, UniProt O35627).
T2 sequence (O35627 whole entry): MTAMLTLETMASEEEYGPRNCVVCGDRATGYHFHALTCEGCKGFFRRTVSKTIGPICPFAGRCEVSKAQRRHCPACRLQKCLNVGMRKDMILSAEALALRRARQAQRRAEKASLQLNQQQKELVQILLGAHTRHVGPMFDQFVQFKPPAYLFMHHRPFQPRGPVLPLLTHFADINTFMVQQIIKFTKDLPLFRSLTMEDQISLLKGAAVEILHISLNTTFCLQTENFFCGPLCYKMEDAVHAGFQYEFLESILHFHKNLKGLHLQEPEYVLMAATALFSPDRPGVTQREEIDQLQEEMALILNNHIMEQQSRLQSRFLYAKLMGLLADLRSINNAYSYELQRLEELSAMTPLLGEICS
As to the kind of experiment: Activation of wild type mouse CAR expressed in HEK293 cells at 10 uM by mammalian one-hybrid assay. The conditions noted are these: hek293, 10 µM.

For data set [3], the target named is T3, Nuclear receptor subfamily 1 group I member 3 (Mus musculus, UniProt O35627, Y336A). As to the kind of experiment: Effect on nuclear co-repressor receptor binding to mouse CAR Y336A mutant […] at 1 uM by yeast two-hybrid assay. Format: cell-based. The settings on record: read-out: Activity. The method in brief:
(§2)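 Yeast expressing wild-type or mutant mouse CAR LBD plus NCoR, selected on SD plates lacking leucine and tryptophan. Pooled colonies treated with DMSO or compound for 3.5 h. β-Galactosidase activity normalized to cell density. Reference is 10 µM androstenol (=100). Mean ± SD of two independent determinations, each in triplicate.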

In data set [4] the target is T3, Nuclear receptor subfamily 1 group I member 3. The experiment in a line: Decrease in steroid receptor coactivator 1 binding to mouse CAR Y336A mutant […] at 1 uM by yeast two-hybrid assay. Type of data set: cell-based. The settings on record: read-out: Activity. Put shortly:
(§3)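 Yeast expressing wild-type or mutant mouse CAR LBD plus SRC-1, selected on SD plates lacking leucine and tryptophan. Pooled colonies treated with DMSO or compound for 3.5 h. β-Galactosidase activity normalized to cell density. Reference is wild-type CAR + SRC-1 with DMSO (=100). Mean ± SD of two independent determinations, each in triplicate.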

Data set [5] has as its target Nuclear receptor subfamily 1 group I member 3 (Mus musculus, UniProt O35627, H213A). The experiment in a line: Effect on steroid receptor co-activator 1 binding to mouse CAR H213A mutant […] at 1 uM by yeast two-hybrid assay. Format: cell-based. The conditions noted are these: read-out: Activity. Put shortly:
as §3

In data set [6] the target is T1, Nuclear receptor subfamily 1 group I member 3. As to the kind of experiment: Effect on nuclear co-repressor receptor binding to mouse CAR F171L mutant […] at 1 uM by yeast two-hybrid assay. The conditions noted are these: read-out: Activity. Type of data set: cell-based. Put shortly:
as §2

Data set [7] deals with T4, Nuclear receptor subfamily 1 group I member 3 (Mus musculus, UniProt O35627, S251L). As to the kind of experiment: Decrease in mouse CAR S251L mutant activation expressed in HEK293 cells at 1 uM by mammalian one-hybrid assay. Type of data set: cell-based. The conditions noted are these: read-out: Activity. The method in brief:
(§4)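 GAL4 DBD fused to mouse CAR LBD (residues 118-358), wild type or point mutant, cotransfected with UASx4-tk-luc reporter and pCMVβ into HEK293 cells. Cells cultured with DMSO (0.1% v/v) or compound (final 1, 2 or 10 µM). Lysed 24 h post-transfection. Luciferase normalized to β-galactosidase, expressed relative to empty GAL4 vector (=1.0). Mean ± SD, three independent experiments.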

Data set [8] has as its target Nuclear receptor subfamily 1 group I member 3 (Mus musculus, UniProt O35627, L353A). As to the kind of experiment: Decrease in mouse CAR L353A mutant activation expressed in HEK293 cells at 1 uM by mammalian one-hybrid assay. Type of data set: cell-based. The settings on record: read-out: Activity. The method in brief: as §4
Data set [9] has as its target T5, Nuclear receptor subfamily 1 group I member 3 (Mus musculus, UniProt O35627, L212A). The experiment in a line: Effect on steroid receptor co-activator 1 binding to mouse CAR L212A mutant […] at 1 uM by yeast two-hybrid assay. The settings on record: read-out: Activity. Type of data set: cell-based. Put shortly: as §3
Data set [10] concerns the target T5, Nuclear receptor subfamily 1 group I member 3. The experiment in a line: Activation of mouse CAR L212A mutant expressed in HEK293 cells at 1 uM by mammalian one-hybrid assay. The conditions noted are these: hek293, 1 µM. Type of data set: cell-based. The method in brief:
as §4

Data set [11] shares this target. The experiment in a line: Effect on nuclear co-repressor receptor binding to mouse CAR L212A mutant […] at 1 uM by yeast two-hybrid assay. The settings on record: read-out: Activity. Type of data set: cell-based. Put shortly: as §2
In data set [12] the target is T6, Nuclear receptor subfamily 1 group I member 3 (Mus musculus, UniProt O35627, T350M). As to the kind of experiment: Effect on nuclear co-repressor receptor binding to mouse CAR T350M mutant […] at 1 uM by yeast two-hybrid assay. Format: cell-based. The conditions noted are these: read-out: Activity. The method in brief: as §2
T6 sequence (O35627 whole entry T350M): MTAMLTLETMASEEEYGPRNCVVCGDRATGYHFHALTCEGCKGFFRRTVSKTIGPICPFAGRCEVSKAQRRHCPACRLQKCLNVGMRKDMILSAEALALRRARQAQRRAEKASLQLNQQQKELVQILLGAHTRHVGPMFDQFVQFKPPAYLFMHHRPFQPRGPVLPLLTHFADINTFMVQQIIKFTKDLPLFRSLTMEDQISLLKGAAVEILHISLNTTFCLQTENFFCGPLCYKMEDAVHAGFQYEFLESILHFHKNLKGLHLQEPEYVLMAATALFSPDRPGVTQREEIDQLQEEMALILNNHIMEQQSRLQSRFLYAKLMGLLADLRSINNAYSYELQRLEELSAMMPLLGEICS
The target of data set [13] is T3, Nuclear receptor subfamily 1 group I member 3. The conditions noted are these: HEK293, mouse.
Data set [14] concerns the target T2, Nuclear receptor subfamily 1 group I member 3. The experiment in a line: Increase in nuclear co-repressor receptor binding to wild type mouse CAR expressed in HEK293 cells at 10 uM by yeast two-hybrid assay. The conditions noted are these: hek293, 10 µM.
Data set [15] deals with T7, Nuclear receptor subfamily 1 group I member 3 (Mus musculus, UniProt O35627, L253F). The experiment in a line: Decrease in mouse CAR L253F mutant activation expressed in HEK293 cells at 2 uM by mammalian one-hybrid assay. Format: cell-based. The settings on record: read-out: Activity. Put shortly:
(§5)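 GAL4-DBD fused to mouse CAR LBD (residues 118-358), wild-type or point mutant, cotransfected with UASx4-tk-luc reporter and pCMVβ into HEK293 cells. Cells were exposed to final 1 µM, 2 µM or 10 µM test chemical, or 0.1% v/v DMSO, for 24 h after transfection. Luciferase was normalized to β-galactosidase and set against empty GAL4 vector (=1.0). Mean ± standard deviation, three independent experiments.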

Data set [16] concerns the target T6, Nuclear receptor subfamily 1 group I member 3. The experiment in a line: Activation of mouse CAR T350M mutant expressed in HEK293 cells at 2 uM by mammalian one-hybrid assay. The settings on record: hek293, 2 µM. Format: cell-based. Put shortly: as §5
The target of data set [17] is T7, Nuclear receptor subfamily 1 group I member 3. As to the kind of experiment: Decrease in nuclear co-repressor receptor binding to mouse CAR L253F mutant […] at 2 uM by yeast two-hybrid assay. Format: cell-based. The settings on record: read-out: Activity. The method in brief:
as §1

In data set [18] the target is T4, Nuclear receptor subfamily 1 group I member 3. The experiment in a line: Decrease in steroid receptor coactivator 1 binding to mouse CAR S251L mutant […] at 2 uM by yeast two-hybrid assay. Format: cell-based. The settings on record: read-out: Activity. The method in brief:
as §1

For data set [19], the target named is T1, Nuclear receptor subfamily 1 group I member 3. As to the kind of experiment: Enhancement of nuclear co-repressor receptor binding to mouse CAR F171L mutant […] at 2 uM by yeast two-hybrid assay. Type of data set: cell-based. Put shortly: as §1
Data set [20] concerns the target T3, Nuclear receptor subfamily 1 group I member 3. The experiment in a line: Decrease in steroid receptor coactivator 1 binding to mouse CAR Y336A mutant […] at 2 uM by yeast two-hybrid assay. Format: cell-based. The settings on record: read-out: Activity. Put shortly:
as §1

For data set [21] the target is unchanged. As to the kind of experiment: Activation of mouse CAR Y336A mutant expressed in HEK293 cells at 10 uM by mammalian one-hybrid assay. Type of data set: cell-based. The settings on record: hek293, 10 µM. Put shortly: as §4

SMILES strings stand for the structures.

T1 sequence (O35627 whole entry F171L, the tested form may be a part): as the sequence (O35627 whole entry T350M) above, with F171L, M350T counted along it
T3 sequence (O35627 whole entry Y336A, the tested form may be a part): as the sequence (O35627 whole entry T350M) above, with Y336A, M350T counted along it
T5 sequence (O35627 whole entry L212A): as the sequence (O35627 whole entry T350M) above, with L212A, M350T counted along it
T4 sequence (O35627 whole entry S251L, the tested form may be a part): as the sequence (O35627 whole entry T350M) above, with S251L, M350T counted along it
T7 sequence (O35627 whole entry L253F, the tested form may be a part): as the sequence (O35627 whole entry T350M) above, with L253F, M350T counted along it
Nuclear receptor subfamily 1 group I member 3 (Mus musculus, UniProt O35627, L353A), sequence (O35627 whole entry L353A): as the sequence (O35627 whole entry T350M) above, with M350T, L353A counted along it
Nuclear receptor subfamily 1 group I member 3 (Mus musculus, UniProt O35627, H213A), sequence (O35627 whole entry H213A): as the sequence (O35627 whole entry T350M) above, with H213A, M350T counted along it

Regarding `COc1ccc(C(=O)CCCc2ccccc2)cc1`, the Activity entry in [1] is given as “>= 50%”; in data set [2], 40%.
As for `Clc1cnc(Oc2ccc(Oc3ncc(Cl)cc3Cl)cc2)c(Cl)c1`, the activity at 1 µM in data set [3], in data set [5], in data set [6], in data set [9], in [11] and in data set [12] was less than 50% in each case. Besides, the values for the inhibition at 1 µM in data set [4], in data set [7] and in data set [8] were no less than 50%, less than 50% and 50%, respectively. For the same compound, the Activity in [10] is less than 50%.
As for `C[C@]12CC[C@@H](O)C[C@@H]1CC[C@@H]1[C@@H]2CC[C@]2(C)C=CC[C@@H]12` [ANDROSTENOL], in data set [13], the activity at 10 µM is less than 50%. For the same compound, the FC in [14] came to 49.
Take `Clc1ccccc1C(c1ccccc1)(c1ccccc1)n1ccnc1` [CLOTRIMAZOLE]: the inhibition at 2 µM in [15] is 50%; in data set [17], no less than 50%; in data set [18], no less than 50%; in data set [20], no less than 50%. The Activity in data set [16] is greater than 100%; in [19], greater than 150%.
Turning to `COc1ccc(C(c2ccc(OC)cc2)C(Cl)(Cl)Cl)cc1` [METHOXYCHLOR], in [21], the Activity was less than 50%.
